Data published in ChEMBL document CHEMBL1154198, “Chemical genetics of Plasmodium falciparum” (Nature, 2010).

How the values were obtained:
[1] = ST_JUDE: Cytotoxicity using luciferase to measure ATP as an indicator of the viability of human foreskin fibroblast cells (BJ); assay type: toxicity, cell-based
[2] = system: Plasmodium falciparum; assay: ST_JUDE: Cytotoxicity against Plasmodium falciparum SB-A6; assay type: functional, organism-based
[3] = system: Toxoplasma gondii; assay: ST_JUDE: Growth inhibition of to Toxoplasma gondii, in human U-2OS cells, as measured by luciferase.; assay type: functional, organism-based; details: RH, U2OS
Method in brief: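 T. gondii parasites engineered to express luciferase; drug sensitivity read by luminescence.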

[4] = system: Plasmodium falciparum; assay: ST_JUDE: Plasmodium falciparum K1 EC50 (uM) as measured by SYBR green dye; assay type: functional, organism-based
[5] = ST_JUDE: Cytotoxicity using luciferase to measure ATP as an indicator of the viability of human Burkitt''s lymphoma lymphoblast cells (Raji); assay type: toxicity, cell-based
[6] = system: Plasmodium falciparum; assay: ST_JUDE: Cytotoxicity against Plasmodium falciparum 3D7; assay type: functional, organism-based
Method in brief: (§1)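 Asexual P. falciparum grown in human erythrocytes, exposed to compounds for 72 h, and growth read as the DNA quantity in treated versus control cultures. Dose-response run at 12 concentrations from 10 μM to 5 nM.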

[7] = system: Plasmodium falciparum; assay: ST_JUDE: Cytotoxicity against Plasmodium falciparum W2; assay type: functional, organism-based
[8] = system: Leishmania major; assay: ST_JUDE: Cytotoxicity using Alamar Blue to measure viability of Leishmania major; assay type: functional, organism-based
Method in brief: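 L. major promastigotes; drug susceptibility read with Alamar Blue.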

[9] = system: Plasmodium falciparum; assay: ST_JUDE: Cytotoxicity against Plasmodium falciparum K1; assay type: functional, organism-based; method in brief: as §1
[10] = system: Plasmodium falciparum; assay: ST_JUDE: Plasmodium falciparum 3D7 EC50 (uM) as measured by SYBR green dye; assay type: functional, organism-based
[11] = ST_JUDE: Cytotoxicity using luciferase to measure ATP as an indicator of the viability of human epithelial embryonic kidney cells (HEK293); assay type: toxicity, cell-based
[12] = ST_JUDE: Cytotoxicity using luciferase to measure ATP as an indicator of the viability of human epithelial hepatocellular carcinoma cells (HepG2); assay type: toxicity, cell-based
[13] = system: Trypanosoma brucei; assay: ST_JUDE: Cytotoxicity using luciferase to measure ATP as an indicator of the viability of Trypanosoma brucei; assay type: functional, organism-based
[14] = system: Plasmodium falciparum; assay: ST_JUDE: Cytotoxicity against Plasmodium falciparum V1/S; assay type: functional, organism-based
[15] = system: Plasmodium falciparum; assay: ST_JUDE: Cytotoxicity against Plasmodium falciparum Dd2; assay type: functional, organism-based
[16] = system: Plasmodium falciparum; assay: ST_JUDE: Cytotoxicity against Plasmodium falciparum D10 transfected with yeast DHOD; assay type: functional, organism-based

Row | SMILES | EC50 [1] [nM] | EC50 [2] [nM] | EC50 [3] [nM] | EC50 [4] [nM] | EC50 [5] [nM] | EC50 [6] [nM] | EC50 [7] [nM] | EC50 [8] [nM] | EC50 [9] [nM] | EC50 [10] [nM] | EC50 [11] [nM] | EC50 [12] [nM] | EC50 [13] [nM] | EC50 [14] [nM] | EC50 [15] [nM] | EC50 [16] [nM]
1 | Cc1ccc2c(c1)N(C)/C(=C/c1cccc[n+]1C)S2 | > 23000 | 1030 | > 12600 | 179 | 2180 | 588 | 1110 | 10.7 | 675 | 247 | > 23000 | > 23000 | 1050 | 566 | 646 | 859
2 | CC(=O)c1cccc(NC(=O)C2c3ccccc3C(=O)N(CC(C)C)C2c2cccs2)c1 (centres undefined) | > 43200 | 414 | > 23700 | 284 | > 43200 | 363 | > 11100 | > 18500 | 358 | 196 | > 43200 | > 43200 | 5850 | 371 | 392 | 411
3 | Cc1ccc(C)c(NC(=O)CC2C(=O)N(c3ccccc3)C(=S)N2Cc2ccco2)c1 (centres undefined) | > 44100 | 385 | > 24100 | 395 | 41000 | 2510 | 292 | > 18900 | 2720 | 259 | > 44100 | > 44100 | > 42300 | 361 | 428 | 449
4 | COc1ccc(C2CC(=O)C3=C(C2)NC(=O)CC3c2ccc(Br)cc2)cc1OC (centres undefined) | > 47500 | 1490 | > 26000 | 650 | > 47500 | 1040 | 7740 | > 20300 | 1110 | 1140 | > 47500 | > 47500 | 25600 | 1780 | 750 | 1780
5 | Cc1oc2c(c1C(=O)NCCC(C)C)C(=O)c1ccccc1C2=O | > 42500 | 1120 | > 23300 | 424 | > 42500 | 1230 | > 10900 | > 18200 | 1170 | 7610 | > 42500 | > 42500 | 2380 | > 10900 | 2340 | 842
6 | CCO/C(O)=C1\C(C)=NC2=C(C(=O)CC(c3ccc(OC)c(OC)c3)C2)C1c1ccccc1Cl (centres undefined) | > 44600 | 56.1 | > 24400 | 138 | > 44600 | 70.2 | 16.5 | > 19100 | 91.3 | 60.4 | > 44600 | > 44600 | 9640 | 118 | 60.8 | 57.3
7 | Cc1ccc2c(c1)S/C(=C\c1sc3ccccc3[n+]1C)N2CCO | > 23700 | 603 | > 13000 | 140 | 3090 | 548 | 495 | 112 | 567 | 367 | > 23700 | > 23700 | 11000 | 577 | 426 | 438
8 | CCCCCOc1ccc(N(C(C)=O)C2=C(N3CCCCC3)C(=O)c3ccccc3C2=O)cc1 | > 29300 | 110 | > 16100 | 371 | 4100 | 193 | 386 | > 12600 | 129 | 728 | > 29300 | 9760 | 4140 | 114 | 754 | 61.5
9 | CSC(=S)N/N=C(\c1ccccc1)c1ccccn1 | > 42900 | 331 | 1640 | 364 | 33.4 | 563 | > 11000 | > 18400 | 862 | 232 | > 42900 | > 42900 | 2210 | 404 | 0.8 | 398
10 | O=[N+]([O-])c1cc(CN2CCN(c3cccc(C(F)(F)F)c3)CC2)c2cccnc2c1O | > 31900 | 642 | > 17500 | 1190 | > 31900 | 676 | > 8180 | > 13600 | > 8180 | 1280 | > 31900 | > 31900 | 1350 | > 8180 | 791 | 1080
11 | CCO/C(O)=C1\C(C)=NC2=C(C(=O)CC(c3ccc(OC)c(OC)c3)C2)C1c1ccccc1C (centres undefined) | > 42700 | 87.5 | > 23400 | 135 | > 42700 | 97.1 | 54.9 | > 18300 | 120 | 102 | > 42700 | > 42700 | > 40900 | 104 | 96.5 | 87.7
12 | Cc1ccc(C)c(N2CCN(Cc3cc(Cl)ccc3O)CC2)c1 | > 35900 | 536 | > 19700 | 261 | > 35900 | 496 | 1010 | > 15400 | 195 | 724 | > 35900 | > 35900 | > 34400 | 328 | 323 | 549
13 | CCO/C(O)=C1\C(C)=NC2=C(C(=O)CC(c3ccc(OC)c(OC)c3)C2)C1c1cccc(Cl)c1 (centres undefined) | > 41900 | 335 | > 22900 | 226 | > 41900 | 831 | 1800 | > 17900 | 487 | 716 | > 41900 | > 41900 | 16700 | 902 | 1480 | 531
14 | Cc1ccc(NC(=O)C2c3ccccc3C(=O)N(CC(C)C)C2c2cccs2)c(Cl)c1 (centres undefined) | > 44100 | 741 | > 24100 | 747 | > 44100 | > 11300 | 849 | > 18900 | > 11300 | 463 | > 44100 | > 44100 | 8030 | 1180 | 981 | 628
15 | Cc1cccc(N2CCN(Cc3ccccc3O)CC2)c1C | > 32700 | 29.5 | > 17900 | 531 | > 32700 | 976 | 951 | > 14000 | 355 | 1070 | > 32700 | > 32700 | > 31300 | 403 | 626 | 813
16 | CC(C)c1ccccc1Oc1c(C(F)(F)F)oc2c(CN3CCN(C)CC3)c(O)ccc2c1=O | > 21000 | 334 | > 11500 | 224 | > 21000 | 184 | 252 | 326 | 158 | 720 | > 21000 | > 21000 | > 20100 | 178 | 1810 | 231
17 | CCO/C(O)=C1\C(C)=NC2=C(C(=O)CC(c3ccc(OC)c(OC)c3)C2)C1c1ccc([N+](=O)[O-])cc1 (centres undefined) | > 43900 | 228 | > 24100 | 120 | > 43900 | 170 | 239 | > 18800 | 272 | 177 | > 43900 | > 43900 | 8230 | 597 | 600 | 267
18 | O=C(c1ccccc1)N1CCN(c2ccccc2NC(=O)C(Cl)(Cl)Cl)CC1 | > 33700 | 1340 | > 18400 | 877 | > 33700 | 918 | > 8650 | > 14400 | 838 | 1450 | > 33700 | > 33700 | 26800 | 1110 | 2770 | 4190
19 | O=S(=O)(c1ccc(Cl)cc1)N1CCN(C(=S)NCc2ccco2)CC1 | > 30100 | 4460 | > 16500 | 1270 | > 30100 | 864 | 820 | > 12900 | 1150 | 1510 | > 30100 | > 30100 | 24900 | 2400 | 849 | 3490
